Reference: ChEMBL document CHEMBL4689842, “EUbOPEN Chemogenomics Library wave 1” (2021)
Values joined by “and” are separate entries in the source; they are usually repeats but may differ in a detail not shown here. Equal entries are not always repeated.

How the values were obtained:
Format in all cases: toxicity, cell-based
Fibroblast [1] = assay: Multiplex assay against human fibroblast; settings: 10 µM, compound concentration 10 uM
Procedure, shortened: (§1)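 On a CQ1 microscope at 37°C and 5% CO2, live cells were imaged after compound addition. They had been stained at seeding with Hoechst33342, BioTracker Green Microtubule Cytoskeleton Dye, MitoTracker Red and Annexin V Alexa Fluor 680. CellPathfinder machine-learning gating assigned cells to Hoechst high-intensity objects or normal cells, normal cells to healthy, pyknosed or fragmented nuclei, and pyknosed cells to mitotic or apoptotic. Tubulin, mitochondrial-mass and membrane-permeability phenotypes are per cents of healthy-nucleus cells.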

HEK-293T [2] = assay: Multiplex assay against HEK293T; settings: human, 10 µM, compound concentration 10 uM; procedure, shortened: as §1
U2OS [3] = assay: Multiplex assay against U2OS; settings: human, 10 µM, compound concentration 10 uM; procedure, shortened: as §1
HEK-293T [4] = assay: Incucyte cell viability with HEK293T; settings: human, 10 µM, compound concentration 10 uM; note: filed as whole numbers so only -1 and 0 and 1 occur
Fibroblast [5] = assay: Incucyte cell viability with human fibroblast; settings: 10 µM, compound concentration 10 uM; note: filed as whole numbers so only -1 and 0 and 1 occur
U2OS [6] = assay: Incucyte cell viability with U2OS; settings: human, 10 µM, compound concentration 10 uM; note: filed as whole numbers so only -1 and 0 and 1 occur
[7] = 6 h, replicate number 1, timepoint 6 hours
[8] = 12 h, replicate number 1, timepoint 12 hours
[9] = 18 h, replicate number 1, timepoint 18 hours
[10] = 24 h, replicate number 1, timepoint 24 hours

SMILES: COc1cc(C)c(Sc2cnc(NC(=O)c3ccc(CNC(C)C(C)(C)C)cc3)s2)cc1C(=O)N1CCN(C(C)=O)CC1 (stereo not drawn)
- Population Apoptotic (%) (Fibroblast [1]; 12 h, replicate 1): 67% and 75%
- Population Fragmented Nuclei (%) (Fibroblast [1]; 12 h, replicate 1): 22% and 35%
- Population Healthy Nuclei (%) (Fibroblast [1]; 12 h, replicate 1): 60% and 50%
- Population Hoechst High Intensity Objects (%) (Fibroblast [1]; 12 h, replicate 1): 12%
- Population Membrane Permeable-Phenotype (%) (Fibroblast [1]; 12 h, replicate 1): 6%
- Population Mitotic Cells (%) (Fibroblast [1]; 12 h, replicate 1): 32% and 25%
- Population Normal (%) (Fibroblast [1]; 12 h, replicate 1): 87%
- Population Pyknosed Nuclei (%) (Fibroblast [1]; 12 h, replicate 1): 14%
- Population Tubulin-Different-Phenotype (%) (Fibroblast [1]; 12 h, replicate 1): 4% and 12%
- Total Cell Count (Fibroblast [1]; 12 h, replicate 1): 276 and 186
- Population Apoptotic (%) (Fibroblast [1]; 12 h, replicate 2): 50% and 40%
- Population Fragmented Nuclei (%) (Fibroblast [1]; 12 h, replicate 2): 46% and 56%
- Population Healthy Nuclei (%) (Fibroblast [1]; 12 h, replicate 2): 38% and 33%
- Population Hoechst High Intensity Objects (%) (Fibroblast [1]; 12 h, replicate 2): 29% and 43%
- Population Membrane Permeable-Phenotype (%) (Fibroblast [1]; 12 h, replicate 2): 10% and 11%
- Population Mitochondria Different-Phenotype (%) (Fibroblast [1]; 12 h, replicate 2): 10% and 27%
- Population Mitotic Cells (%) (Fibroblast [1]; 12 h, replicate 2): 50% and 60%
- Population Normal (%) (Fibroblast [1]; 12 h, replicate 2): 70% and 56%
- Population Pyknosed Nuclei (%) (Fibroblast [1]; 12 h, replicate 2): 16% and 9%
- Total Cell Count (Fibroblast [1]; 12 h, replicate 2): 71 and 94
- Population Apoptotic (%) (Fibroblast [1]; 24 h, replicate 1): 57% and 91%
- Population Fragmented Nuclei (%) (Fibroblast [1]; 24 h, replicate 1): 18% and 31%
- Population Healthy Nuclei (%) (Fibroblast [1]; 24 h, replicate 1): 69% and 53%
- Population Hoechst High Intensity Objects (%) (Fibroblast [1]; 24 h, replicate 1): 17% and 13%
- Population Membrane Permeable-Phenotype (%) (Fibroblast [1]; 24 h, replicate 1): 9% and 6%
- Population Normal (%) (Fibroblast [1]; 24 h, replicate 1): 82% and 86%
- Population Pyknosed Nuclei (%) (Fibroblast [1]; 24 h, replicate 1): 14%
- Total Cell Count (Fibroblast [1]; 24 h, replicate 1): 264 and 192
- Population Apoptotic (%) (Fibroblast [1]; 24 h, replicate 2): 33% and 66%
- Population Fragmented Nuclei (%) (Fibroblast [1]; 24 h, replicate 2): 46% and 54%
- Population Healthy Nuclei (%) (Fibroblast [1]; 24 h, replicate 2): 42% and 33%
- Population Hoechst High Intensity Objects (%) (Fibroblast [1]; 24 h, replicate 2): 23% and 42%
- Population Membrane Permeable-Phenotype (%) (Fibroblast [1]; 24 h, replicate 2): 8% and 22%
- Population Mitotic Cells (%) (Fibroblast [1]; 24 h, replicate 2): 66% and 33%
- Population Normal (%) (Fibroblast [1]; 24 h, replicate 2): 76% and 57%
- Population Pyknosed Nuclei (%) (Fibroblast [1]; 24 h, replicate 2): 11%
- Total Cell Count (Fibroblast [1]; 24 h, replicate 2): 71 and 92
- Population Apoptotic (%) (HEK-293T [2]; 12 h, replicate 1): 22% and 18%
- Population Fragmented Nuclei (%) (HEK-293T [2]; 12 h, replicate 1): 20% and 17%
- Population Healthy Nuclei (%) (HEK-293T [2]; 12 h, replicate 1): 47% and 68%
- Population Hoechst High Intensity Objects (%) (HEK-293T [2]; 12 h, replicate 1): 19% and 8%
- Population Membrane Permeable-Phenotype (%) (HEK-293T [2]; 12 h, replicate 1): 6% and 3%
- Population Mitotic Cells (%) (HEK-293T [2]; 12 h, replicate 1): 77% and 81%
- Population Normal (%) (HEK-293T [2]; 12 h, replicate 1): 80% and 91%
- Population Pyknosed Nuclei (%) (HEK-293T [2]; 12 h, replicate 1): 31% and 13%
- Total Cell Count (HEK-293T [2]; 12 h, replicate 1): 653 and 686
- Population Fragmented Nuclei (%) (HEK-293T [2]; 12 h, replicate 2): 4% and 5%
- Population Healthy Nuclei (%) (HEK-293T [2]; 12 h, replicate 2): 86% and 89%
- Population Hoechst High Intensity Objects (%) (HEK-293T [2]; 12 h, replicate 2): 3% and 2%
- Population Membrane Permeable-Phenotype (%) (HEK-293T [2]; 12 h, replicate 2): 1%
- Population Mitochondria Different-Phenotype (%) (HEK-293T [2]; 12 h, replicate 2): 22% and 9%
- Population Mitotic Cells (%) (HEK-293T [2]; 12 h, replicate 2): 85% and 95%
- Population Normal (%) (HEK-293T [2]; 12 h, replicate 2): 96% and 97%
- Population Pyknosed Nuclei (%) (HEK-293T [2]; 12 h, replicate 2): 9% and 4%
- Total Cell Count (HEK-293T [2]; 12 h, replicate 2): 1194 and 1652
- Population Apoptotic (%) (HEK-293T [2]; 24 h, replicate 1): 28% and 21%
- Population Fragmented Nuclei (%) (HEK-293T [2]; 24 h, replicate 1): 19% and 13%
- Population Healthy Nuclei (%) (HEK-293T [2]; 24 h, replicate 1): 65% and 78%
- Population Hoechst High Intensity Objects (%) (HEK-293T [2]; 24 h, replicate 1): 14% and 6%
- Population Membrane Permeable-Phenotype (%) (HEK-293T [2]; 24 h, replicate 1): 10% and 6%
- Population Mitotic Cells (%) (HEK-293T [2]; 24 h, replicate 1): 71% and 78%
- Population Normal (%) (HEK-293T [2]; 24 h, replicate 1): 85% and 93%
- Population Pyknosed Nuclei (%) (HEK-293T [2]; 24 h, replicate 1): 14% and 7%
- Total Cell Count (HEK-293T [2]; 24 h, replicate 1): 664 and 754
- Population Apoptotic (%) (HEK-293T [2]; 24 h, replicate 2): 7% and 4%
- Population Fragmented Nuclei (%) (HEK-293T [2]; 24 h, replicate 2): 15% and 22%
- Population Healthy Nuclei (%) (HEK-293T [2]; 24 h, replicate 2): 81% and 74%
- Population Hoechst High Intensity Objects (%) (HEK-293T [2]; 24 h, replicate 2): 3%
- Population Membrane Permeable-Phenotype (%) (HEK-293T [2]; 24 h, replicate 2): 8% and 5%
- Population Mitochondria Different-Phenotype (%) (HEK-293T [2]; 24 h, replicate 2): 5% and 2%
- Population Mitotic Cells (%) (HEK-293T [2]; 24 h, replicate 2): 92% and 95%
- Population Normal (%) (HEK-293T [2]; 24 h, replicate 2): 96%
- Population Pyknosed Nuclei (%) (HEK-293T [2]; 24 h, replicate 2): 3% and 2%
- Total Cell Count (HEK-293T [2]; 24 h, replicate 2): 2038 and 2847
- Population Apoptotic (%) (U2OS [3]; 12 h, replicate 1): 33% and 44%
- Population Fragmented Nuclei (%) (U2OS [3]; 12 h, replicate 1): 6% and 2%
- Population Healthy Nuclei (%) (U2OS [3]; 12 h, replicate 1): 84%
- Population Hoechst High Intensity Objects (%) (U2OS [3]; 12 h, replicate 1): 3% and 4%
- Population Mitochondria Different-Phenotype (%) (U2OS [3]; 12 h, replicate 1): 12% and 33%
- Population Mitotic Cells (%) (U2OS [3]; 12 h, replicate 1): 66% and 55%
- Population Normal (%) (U2OS [3]; 12 h, replicate 1): 96% and 95%
- Population Pyknosed Nuclei (%) (U2OS [3]; 12 h, replicate 1): 8% and 6%
- Population Tubulin-Different-Phenotype (%) (U2OS [3]; 12 h, replicate 1): 32%
- Total Cell Count (U2OS [3]; 12 h, replicate 1): 180 and 143
- Population Apoptotic (%) (U2OS [3]; 12 h, replicate 2): 0%
- Population Fragmented Nuclei (%) (U2OS [3]; 12 h, replicate 2): 5%
- Population Healthy Nuclei (%) (U2OS [3]; 12 h, replicate 2): 90% and 89%
- Population Hoechst High Intensity Objects (%) (U2OS [3]; 12 h, replicate 2): 12% and 8%
- Population Mitochondria Different-Phenotype (%) (U2OS [3]; 12 h, replicate 2): 16% and 15%
- Population Mitotic Cells (%) (U2OS [3]; 12 h, replicate 2): 100%
- Population Normal (%) (U2OS [3]; 12 h, replicate 2): 87% and 91%
- Population Pyknosed Nuclei (%) (U2OS [3]; 12 h, replicate 2): 3% and 4%
- Population Tubulin-Different-Phenotype (%) (U2OS [3]; 12 h, replicate 2): 24% and 19%
- Total Cell Count (U2OS [3]; 12 h, replicate 2): 98 and 130
- Population Apoptotic (%) (U2OS [3]; 24 h, replicate 1): 78% and 28%
- Population Fragmented Nuclei (%) (U2OS [3]; 24 h, replicate 1): 2% and 4%
- Population Healthy Nuclei (%) (U2OS [3]; 24 h, replicate 1): 90% and 92%
- Population Hoechst High Intensity Objects (%) (U2OS [3]; 24 h, replicate 1): 1%
- Population Membrane Permeable-Phenotype (%) (U2OS [3]; 24 h, replicate 1): 7%
- Population Mitochondria Different-Phenotype (%) (U2OS [3]; 24 h, replicate 1): 14% and 24%
- Population Normal (%) (U2OS [3]; 24 h, replicate 1): 98%
- Population Pyknosed Nuclei (%) (U2OS [3]; 24 h, replicate 1): 6% and 3%
- Population Tubulin-Different-Phenotype (%) (U2OS [3]; 24 h, replicate 1): 18% and 34%
- Total Cell Count (U2OS [3]; 24 h, replicate 1): 222 and 212
- Population Apoptotic (%) (U2OS [3]; 24 h, replicate 2): 18% and 40%
- Population Fragmented Nuclei (%) (U2OS [3]; 24 h, replicate 2): 3% and 7%
- Population Healthy Nuclei (%) (U2OS [3]; 24 h, replicate 2): 80% and 89%
- Population Hoechst High Intensity Objects (%) (U2OS [3]; 24 h, replicate 2): 10% and 7%
- Population Membrane Permeable-Phenotype (%) (U2OS [3]; 24 h, replicate 2): 15% and 5%
- Population Mitochondria Different-Phenotype (%) (U2OS [3]; 24 h, replicate 2): 25% and 33%
- Population Mitotic Cells (%) (U2OS [3]; 24 h, replicate 2): 81% and 60%
- Population Normal (%) (U2OS [3]; 24 h, replicate 2): 89% and 92%
- Population Pyknosed Nuclei (%) (U2OS [3]; 24 h, replicate 2): 16%
- Population Tubulin-Different-Phenotype (%) (U2OS [3]; 24 h, replicate 2): 15% and 28%
- Total Cell Count (U2OS [3]; 24 h, replicate 2): 108 and 162
- Growth Rate (HEK-293T [4]; [7]): 0
- Growth Rate (HEK-293T [4]; [8]): 0
- Growth Rate (HEK-293T [4]; [9]): 0
- Growth Rate (HEK-293T [4]; [10]): 0
- Growth Rate (Fibroblast [5]; [7]): 0
- Growth Rate (Fibroblast [5]; [8]): 0
- Growth Rate (Fibroblast [5]; [9]): 0
- Growth Rate (Fibroblast [5]; [10]): 0
- Growth Rate (U2OS [6]; 0 h, replicate number 1, timepoint 0 hours): 0
- Growth Rate (U2OS [6]; [7]): 0
- Growth Rate (U2OS [6]; [8]): 0
- Growth Rate (U2OS [6]; [9]): 0
- Growth Rate (U2OS [6]; [10]): 0
